Bioassay records (PubChem BioAssay)
ZTA counter – counter-screen for EBNA-1 inhibitors: inhibitors of Epstein-Barr virus ZTA. hit rate 0.15% among 320,000. ZTA-DNA binding, fluorescence polarization. AID 2234. P03206. inhibition, % at 11 µM; in the data active = inhibition above about 33%
EBNA-1 inh – EBNA-1 DNA-binding inhibitors, primary screen, biochemical, fluorescence polarization | inhibition, % at 14.8 µM | hit rate 0.34% among 300,000; in the data active = inhibition above about 28%
GSTO1 counter – inhibitors of recombinant GSTO1, primary screen, counter-screen for RBBP9 inhibitor project, biochemical, fluorescence polarization. Glutathione S-transferase omega-1 (Homo sapiens), P78417. activity-based probe fluorescence polarization. inhibition, % at 5.96 µM. hit rate 1.1% among 300,000. AID 1974, 2009;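 active = inhibition above the campaign mean inhibition plus 3 SD, cut at about 35% in these data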;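 note: 0% = GSTO1-1 with DMSO and 100% = wells lacking GSTO1-1 enzyme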
Target sequence (P78417 whole entry, looked up): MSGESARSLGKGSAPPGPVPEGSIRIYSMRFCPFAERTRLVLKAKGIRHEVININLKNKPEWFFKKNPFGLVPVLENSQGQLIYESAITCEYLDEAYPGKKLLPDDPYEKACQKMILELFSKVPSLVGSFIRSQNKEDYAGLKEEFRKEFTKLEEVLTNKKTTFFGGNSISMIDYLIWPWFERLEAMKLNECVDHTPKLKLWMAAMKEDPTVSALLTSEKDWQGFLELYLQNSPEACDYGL
Apaf-1 inh – inhibitors of human Apaf-1 apoptosome, primary screen, biochemical, DEVD-Rh110 fluorescence, uHTS | reconstituted apoptosome caspase-3 activity | inhibition, % at 20 µM | hit rate 0.71% among 330,000; active = inhibition of at least 40% at 20 µM;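 note: plate controls were DMSO wells for no effect and DEVD-CHO caspase inhibitor wells for full effect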
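System: Apoptosome proteins | Medium: Hepes pH 7.5 with detergent and BSA | Also added: Cytochrome c trigger plus (Z-DEVD)2-Rh110 caspase-3 substrate | Incubation: 30 min compound preincubation, 50 min activation, room temperature | Detection: Rhodamine 110 fluorescence at Ex 480/Em 540 nm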
proCasp3 act – activators of human procaspase-3 D3A mutant, primary screen, biochemical, absorbance, PC-3 D3A mutant, single concentration. Caspase-3 (Homo sapiens), P42574. recombinant procaspase-3 D3A, Ac-DEVD-pNA absorbance 405 nm. activation, % at 8.5 µM. hit rate 0.11% among 330,000. AID 463141, 2010;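 active = activation above the mean of all tested compounds plus 3 SD, cut at about 21% in these data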;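 note: 0% = DMSO alone and 100% = DMSO wells spiked with extra 5 µM PC-3 D3A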
Target sequence (P42574 whole entry D9A/D28A/D175A): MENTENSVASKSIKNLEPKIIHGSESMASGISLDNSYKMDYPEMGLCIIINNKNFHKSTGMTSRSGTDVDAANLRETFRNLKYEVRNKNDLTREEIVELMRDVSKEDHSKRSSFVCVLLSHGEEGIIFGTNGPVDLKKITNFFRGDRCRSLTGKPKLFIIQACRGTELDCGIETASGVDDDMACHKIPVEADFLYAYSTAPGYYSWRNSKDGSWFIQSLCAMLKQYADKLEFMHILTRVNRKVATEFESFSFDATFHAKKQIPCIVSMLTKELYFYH
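Test system: Procaspase-3 D3A mutant, all three cleavage aspartates alanine | Dosing: Single dose, 8.5 µM nominal compound, 0.8% DMSO | Schedule: 1 h preincubation, 2 h reaction | Technique: 405 nm absorbance of p-nitroaniline, reads at 0 and 120 min | Repeats: One well per compound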
procasp7 counter – procaspase-7 activators, primary screen, counter-screen for procaspase-3 activator project, biochemical, absorbance, HTS, human | Caspase-7 (Homo sapiens), P55210 | recombinant procaspase-7, Ac-DEVD-pNA absorbance 405 nm; D23A/D198A/D206A triple mutant, cannot self-cleave; scale: DMSO 0, 5 µM enzyme 100 | activation, % at 8.5 µM | hit rate 0.093% among 330,000 | AID 463210, 2010;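 active = percent activation above the screen-wide mean plus 3 SD, cut at about 25% in these data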
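Assay system: Uncleavable procaspase-7 mutant enzyme | Input: 2 µM procaspase-7 mutant as dispensed | Timing: 1 h compound preincubation, 2 h substrate cleavage, 25 °C | Repeats: One well per compound | Control set: DMSO wells as 0%, DMSO with 5 µM added PC-7 as 100% | Technique: Epi-absorbance of released pNA at 405 nm, two timepoints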
ZTA inh confirm – EBV Zta binding to ZRE DNA, inhibitors, confirmation, biochemical, fluorescence polarization, triplicate. shares compounds with ZTA counter. inhibition, % at 11.1 µM. hit rate 30% among 320;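 active = mean inhibition across triplicate runs above the hit threshold derived for the original primary screen, cut at about 33% in these data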;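 note: 0% = Zta with DMSO and 100% = wells lacking Zta protein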
EBNA-1 counter – EBNA-1 DNA-binding inhibition, counter-screen for ZTA inhibitor project, biochemical, fluorescence polarization | shares compounds with ZTA counter | inhibition, % at 14.8 µM | 320 tested, under 10 active; call rule not given here
Starred values were filed as active, the others as inactive; . = no result given. An excerpt weighted towards active compounds, which were near 1.8% of everything screened.

SMILES	ZTA counter	EBNA-1 inh	GSTO1 counter	Apaf-1 inh	proCasp3 act	procasp7 counter	ZTA inh confirm	EBNA-1 counter
Cc1ccc(C(=O)Nc2ccc(C(=O)N/N=C/c3ccncc3)cc2)cc1	47.2*	-1.7	-2.8	7.4	8.1	3.3	45.1*	-8.3
CN1CCN(S(=O)(=O)c2cccc(C(=O)Nc3ccccc3N3CCCCC3)c2)CC1	-7.8	-8.1	-0.2	22.2	5.9	0.8	.	.
CC1(C)CC(=O)C2=C(C1)OC(N)=C(C#N)C2c1ccccc1[N+](=O)[O-] (configuration not stated)	128.9*	1.8	1.4	6.4	18.6	19.9	3.2	-11.6
CCN(CC)S(=O)(=O)c1ccc(N2CCN(C)CC2)c(NC(=O)c2cc(=O)c3ccccc3o2)c1	3.9	4.1	4.2	12.6	1.0	-0.8	.	.
C#CCOCCOCCOCCNc1nc(N2CCN(C(=O)CCCCCCCCCCNC(=O)[C@@H](CCC(=O)O)n3cc(CCCCCN)nn3)CC2)nc(N2CCN(C(=O)CCCCCCCCCCNC(=O)[C@H](CO)n3cc(CCCCCN)nn3)CC2)n1	37.1*	3.9	4.8	54.4*	4.0	13.7	-6.7	-8.1
C#CCOCCOCCOCCNc1nc(N2CCN(C(=O)CCCCCCCCCCNC(=O)[C@H](CCCCN)n3cc(C)nn3)CC2)nc(N2CCN(C(=O)CCCCCCCCCCNC(=O)[C@@H]([C@H](C)O)n3cc(C)nn3)CC2)n1	39.9*	11.9	-2.6	54.4*	-0.4	10.9	3.2	1.9
O=C(CCSc1ccc(Cl)cc1)c1ccco1	-12.6	-22.2	-3.9	3.9	-21.1	-21.7	.	.
O=C(Nc1cc(S(=O)(=O)N2CCOCC2)ccc1N1CCOCC1)c1ccc(Cl)nc1	33.5*	7.4	-8.6	-18.9	-5.4	-1.7	5.3	4.7
C#CCOCCOCCOCCNc1nc(N2CCN(C(=O)CCCCCCCCCCNC(=O)[C@H]([C@@H](C)CC)n3cc(CCCCN=C(N)N)nn3)CC2)nc(N2CCN(C(=O)CCCCCCCCCCNC(=O)[C@@H]([C@H](C)O)n3cc(C)nn3)CC2)n1	67.7*	4.1	0.9	44.9*	8.0	-7.3	61.1*	0.8
O=C(CN1C(=O)NC2(CCCCC2)C1=O)Nc1cccc(Cl)c1Cl	0.2	.	.	-12.1	7.9	0.8	.	.
C#CCOCCOCCOCCNc1nc(N2CCOCC2)nc(N2CCN(C(=O)[C@H](CCCCN)n3cc([C@@H](N)CO)nn3)CC2)n1	168.3*	12.4	22.9	13.9	1.4	-5.0	-4.4	-3.1
Cc1ccc(C(=O)C2CCN(CC(=O)NCc3ccc(F)cc3)CC2)cc1	3.5	-0.2	14.9	6.7	11.2	6.1	.	.
O=C(O)/C(=C\c1ccc2ccccc2c1)c1cccc2ccccc12	36.4*	8.4	24.0	-14.3	12.5	1.3	1.8	8.5
Cc1ccc(NC(=O)CNc2ccccc2N2CCCC2=O)cc1S(=O)(=O)N1CCOCC1	.	.	.	-2.9	.	.	.	.
CCCc1ccc2oc(C(=O)NCc3nnc(C)o3)c(C)c2c1	.	.	.	19.4	.	.	.	.
C/C(=N\NC(=O)C1(C)CC1(Br)Br)c1cccc(NC(=O)c2ccc(C)o2)c1 (configuration not stated)	3.8	5.6	-1.3	0.9	-3.3	-2.6	.	.
NC1=NC[C@H](c2ccccc2)N1CCCCC1CCCCC1	33.0*	6.0	2.9	37.1	-6.3	6.2	1.9	-12.7
COCCCN(C(=O)c1cc2c(s1)CCCCC2)c1c(N)n(Cc2ccccc2)c(=O)[nH]c1=O	161.7*	12.2	-2.6	8.6	-2.8	0.3	15.1	0.5
Cc1cc(S(=O)(=O)NCCCN2CCOCC2)ccc1Br	7.3	.	.	-17.4	3.2	5.9	.	.
Oc1ccc(/C=N/N(c2ccccc2)c2ccccc2)cc1O	0.5	-6.6	8.5	8.9	-24.4	-25.5	.	.
Cc1ccc(-c2cc3nc(-c4ccccc4)cc(N4CCC5(CC4)OCCO5)n3n2)cc1	6.8	3.2	-1.3	5.3	-24.5	-25.3	.	.
COc1ccc(N(CC(=O)NCc2ccco2)C(=O)CCC(=O)Nc2nccs2)cc1	4.0	-0.1	2.1	-0.3	10.6	-2.6	.	.
Cc1ccc(-c2nn(-c3ccccc3)cc2C(=O)O)o1	36.7*	4.2	-4.6	-0.2	2.1	2.9	-1.8	-13.4
CN(CC(=O)Nc1ccc(N2CCOCC2)cc1)C(=O)c1ccc(CS(C)(=O)=O)cc1	.	.	.	-6.4	6.0	-2.6	.	.
O=S(=O)(/N=C(\c1ccc(Cl)cc1)N1CCOCC1)c1ccccc1	1.9	9.6	3.5	-3.4	-4.7	2.4	.	.
O=[N+]([O-])c1ccc(O)c(Nc2c([N+](=O)[O-])ccc3nonc23)c1	-8.2	9.0	6.0	10.9	6.1	0.0	.	.
CCn1c(SC)nnc1C1CCCN(CC(=O)Nc2ccccc2N2CCOCC2)C1 (configuration not stated)	-4.1	-14.8	8.6	9.0	1.9	2.5	.	.
CCOC(=O)CCNC(=O)N1CCC(CCOc2ccccc2)(C(=O)OCC)CC1	-5.8	-1.3	8.0	.	-9.1	-3.8	.	.
Cn1c(NC(=O)c2ccc(Cl)cc2)cc(=O)n(C)c1=O	11.1	-5.3	-3.1	6.3	7.2	10.4	.	.
